Measured values from ChEMBL document CHEMBL2406954, “Improved flavodoxin inhibitors with potential therapeutic effects against Helicobacter pylori infection” (J Med Chem, 2013).
Converted amounts (≈) assume the structure as drawn. The source made the active and inactive calls. The rule behind the calls is not given here.

What was measured:
[1] = Binding affinity to Helicobacter pyroli flavodoxin expressed in Escherichia coli by isothermal titration calorimetry analysis; parameters: species or system Helicobacter pylori
In short: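 ITC at 25°C: degassed 20 µM protein titrated with ~500 µM inhibitor, both in 50 mM EPPS pH 9.0, 5% DMSO. Injection heats fitted to a 1:1 binding model for Kd.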

[2] = Therapeutic index, ratio of MCC for human HeLa cells to MIC for Helicobacter pylori; assay type: cell-based; details: read-out: TI
Helicobacter pylori [3] = test: Antibacterial activity against Helicobacter pylori after 28 hrs by microdilution method; assay type: functional
[4] = Cytotoxicity in human HeLa cells after 24 hrs by XTT assay; assay type: cell-based
In short: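 HeLa cells, 30,000 per well in DMEM with 10% fetal serum and penicillin/streptomycin. Compound added from DMSO to final 0.1, 0.25, 0.5, 1, 10, 25, 50, 75, 100 µM; DMSO-only controls. 24 h at 37 °C, then medium exchanged for phenol red-free medium, XTT-PMS added, 4 h at 37 °C, absorbance read at 450 and 500 nm. Two experiments, each in triplicate.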

Helicobacter pylori [5] = test: Bactericidal activity against Helicobacter pylori at 2 times MIC; assay type: functional, organism-based

Structure (SMILES) | Kd [1] [µM] | selectivity ratio [2] | MIC (Helicobacter pylori [3]) [µM] | MCC at 24 h [4] [µM] | Activity (Helicobacter pylori [5])
O=[N+]([O-])C1=Cc2c(ccc3ccccc23)OC1c1ccc(F)cc1 (configuration not stated) | 0.78 | 8.3 | 1.2 (≈ 0.386 µg/mL) | 10 | Active
O=[N+]([O-])/C=C/c1cc(Cl)cc(Cl)c1 | 0.67 | 0.8 | 2.4 (≈ 0.523 µg/mL) | 2 | 
O=[N+]([O-])/C=C/c1c(F)cc(Cl)cc1F | 7.4 | 37.7 | 0.53 (≈ 0.116 µg/mL) | 20 | Active
O=[N+]([O-])/C=C/c1ccccc1C(F)(F)F | 8.8 | 0.04 | 2.4 (≈ 0.521 µg/mL) | 0.1 | 
O=C(O)/C=C/c1cc(C(F)(F)F)cc(C(F)(F)F)c1 |  |  |  | 100 | 
O=[N+]([O-])/C=C/c1cc(C(F)(F)F)ccc1F | 4.4 | 15.1 | 0.53 (≈ 0.125 µg/mL) | 8 | 
COC(=O)/C=C/c1cc(C(F)(F)F)cc(C(F)(F)F)c1 |  |  |  | 100 | 
O=[N+]([O-])/C=C/c1ccccc1I | 16 | 0.2 | 4.8 (≈ 1.32 µg/mL) | 1 | 
O=[N+]([O-])/C=C/c1ccc(F)cc1 | 40 | 18.9 | 1.06 (≈ 0.177 µg/mL) | 20 | Active
O=[N+]([O-])/C=C/c1ccc(I)cc1 | 6.6 | 9.4 | 1.06 (≈ 0.292 µg/mL) | 10 | Active
Brc1cccc2nsnc12 |  |  |  | 100 | 
COc1ccc(Sc2ccc([N+](=O)[O-])c3nonc23)cc1 | 2.6 | 1.5 | 2 (≈ 0.607 µg/mL) | 3 | Active
COc1cccc(/C=C(\C)[N+](=O)[O-])c1 | 5.5 | 0.3 | 2.4 (≈ 0.464 µg/mL) | 0.7 | 
COc1ccc(CCCSc2ccc([N+](=O)[O-])c3nonc23)cc1 |  |  |  | 1 | 
O=[N+]([O-])C1=Cc2cc(Cl)ccc2NC1c1ccc(F)cc1 (configuration not stated) | 33 |  |  |  | 
O=C(Nc1ccccc1)OCCSc1ccc([N+](=O)[O-])c2nonc12 |  |  |  | 2.2 | 
COc1ccc(CSc2ccc(S(N)(=O)=O)c3nonc23)cc1 |  |  |  | 12 | 
O=[N+]([O-])/C=C/c1c(F)c(F)c(F)c(F)c1F | 10 | 0.001 | 8 (≈ 1.91 µg/mL) | 0.01 | 
CCOC(=O)C1=Cc2cc(Cl)cc(Cl)c2OC1c1ccc(F)cc1 (configuration not stated) |  |  |  | 12 | 
Cc1ccc(Sc2ccc([N+](=O)[O-])c3nonc23)cc1 |  |  |  | 1.3 | 
COc1ccc(CSc2ccc(N)c3nonc23)cc1 |  |  |  | 100 | 

Structure (SMILES) | Kd [1] [µM] | selectivity ratio [2] | MIC (Helicobacter pylori [3]) [µM] | MCC at 24 h [4] [µM] | Activity (Helicobacter pylori [5])
COc1ccc(CSc2ccc([N+](=O)[O-])c3nonc23)cc1 |  |  |  | 1.7 | 
O=[N+]([O-])C1=Cc2cc(Cl)cc(Cl)c2OC1c1ccc(Br)cc1 (configuration not stated) | 25 |  |  |  | 
O=[N+]([O-])C1=Cc2cc(Cl)cc(Cl)c2OC1c1ccc(F)cc1 (configuration not stated) |  |  |  | 6 | 
O=[N+]([O-])C1=Cc2cc(Cl)cc(Cl)c2OC1c1ccc(I)cc1 (configuration not stated) |  |  |  | 10 | 
O=C(Nc1ccc(Cl)cc1Cl)OCCSc1ccc([N+](=O)[O-])c2nonc12 |  |  |  | 1.7 | 
O=[N+]([O-])/C=C/c1ccc(F)cc1Br | 19 | 2.1 | 4.8 (≈ 1.18 µg/mL) | 10 | 
COc1ccc(C2(C)SCc3cc(C)c(C)cc3CS2)cc1 |  |  |  | 100 | 
O=[N+]([O-])C1=Cc2cc(Cl)ccc2OC1c1ccc(Cl)cc1 (configuration not stated) |  |  |  | 6 | 
O=[N+]([O-])C1=Cc2cc(Cl)ccc2OC1c1ccc(F)cc1 (configuration not stated) |  |  |  | 6 | 
COC(=O)C1=C(c2ccccc2Cl)Oc2ccc([N+](=O)[O-])cc2C1 |  |  |  | 70 | 
NS(=O)(=O)c1ccc(SCCO)c2nonc12 |  |  |  | 100 | 
O=[N+]([O-])/C=C/c1cc(C(F)(F)F)cc(C(F)(F)F)c1 | 3.5 | 1.5 | 2.4 (≈ 0.684 µg/mL) | 3.5 | 
O=C(OCCSc1ccc([N+](=O)[O-])c2nonc12)c1ccc(Cl)cc1Cl |  |  |  | 4 | 
CN(C)c1ccc([N+](=O)[O-])c2nonc12 |  |  |  | 100 | 
O=[N+]([O-])/C=C/c1ccc(Cl)c(C(F)(F)F)c1 | 2.8 | 4.7 | 1.06 (≈ 0.267 µg/mL) | 5 | 
O=[N+]([O-])/C=C/c1cccc(C(F)(F)F)c1 | 7.9 | 8.4 | 4.75 (≈ 1.03 µg/mL) | 40 | Active
COc1ccc(C(=O)OCCSc2ccc([N+](=O)[O-])c3nonc23)cc1 |  |  |  | 8 | 
O=[N+]([O-])/C=C/c1cc(Cl)cc(Br)c1 | 10 |  |  | 2.7 | 
O=[N+]([O-])/C=C/c1ccc(Br)cc1 | 4.1 | 15.1 | 0.53 (≈ 0.121 µg/mL) | 8 | Active
CSc1ccc(C2Oc3ccccc3C=C2[N+](=O)[O-])cc1 (configuration not stated) |  |  |  | 1 | 
